Assay results reported in ChEMBL document CHEMBL1777756, “Discovery of Novel Benzo[a]phenoxazine SSJ-183 as a Drug Candidate for Malaria” (ACS Med Chem Lett, 2010).
Calls of active or inactive are those of the source. No cut-off for these calls is given here.

What was measured:
Mus musculus [1] = assay: Phototoxicity against mouse at 300 mg/kg, po; assay type: organism-based; design: dose 300 mg/kg, route oral; conditions: in vivo
In short: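 Mice dosed orally at 300 mg/kg were assessed for phototoxicity.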

[2] = target: T1, Adenosine receptor A3 (Homo sapiens) (UniProt P0DMS8); assay: Inhibition of human recombinant A3 receptor at 1 uM
T1 sequence (whole entry): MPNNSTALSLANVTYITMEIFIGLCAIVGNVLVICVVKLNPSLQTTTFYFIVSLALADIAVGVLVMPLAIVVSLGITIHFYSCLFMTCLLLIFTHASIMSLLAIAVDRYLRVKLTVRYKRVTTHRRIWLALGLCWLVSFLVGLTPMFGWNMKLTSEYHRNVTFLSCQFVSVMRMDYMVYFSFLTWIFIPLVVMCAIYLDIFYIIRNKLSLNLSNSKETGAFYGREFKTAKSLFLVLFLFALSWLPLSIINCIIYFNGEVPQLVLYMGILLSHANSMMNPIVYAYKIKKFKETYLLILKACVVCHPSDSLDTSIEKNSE
In short: (§1)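 Binding assays were run against a panel of 80 receptors at 1 μM compound. Percent inhibition was read for human recombinant receptors.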

[3] = Biodistribution in mouse urine at 100 mg/kg, po administered as single dose; assay type: ADME, organism-based; design: dose 100 mg/kg, route oral; conditions: in vivo
In short: (§2)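 Mice received a single oral dose of 100 mg/kg. Urine, eyes and organs were then checked by eye for the purple/blue colour of the compound formulation.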

[4] = Toxicity in rat at 1000 mg/kg by micronucleus test; assay type: organism-based; design: dose 1000 mg/kg; conditions: in vivo
In short: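 In vivo micronucleus test in rats dosed at 1000 mg/kg × 2.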

[5] = Toxicity in S9 fraction at 2 uM by micronucleus test; assay type: subcellular; conditions: s9, 2 µM
In short: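 In vitro micronucleus test at 2.0 μM, run both without and with S9.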

[6] = target: D(3) dopamine receptor (Homo sapiens) (UniProt P35462); assay: Inhibition of human recombinant D3 receptor at 1 uM; in short: as §1
Blood = assay: Cytotoxicity in G6PD-deficient human blood assessed as hemolysis; assay type: tissue-based
Plasmodium falciparum = assay: Antimalarial activity against chloroquine and pyrimethamine resistant Plasmodium falciparum K1; assay type: functional, organism-based
In short: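 IC50 was determined in vitro against the chloroquine- and pyrimethamine-resistant P. falciparum K1 strain. Values are the mean of two independent assays.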

L6 = assay: Cytotoxicity against rat L6 cells; assay type: cell-based
In short: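 Cytotoxicity was tested against L-6 rat myoblasts, with IC50 determined. Values are the mean of two independent assays.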

[7] = Selectivity index, ratio of IC50 for rat L6 cells to IC50 for Plasmodium falciparum K1; assay type: toxicity, cell-based; conditions: read-out: Ratio IC50
In short: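 Selectivity index is IC50 against L-6 cells divided by IC50 against chloroquine/pyrimethamine-resistant P. falciparum K1. Each IC50 is the mean of two independent assays.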

Plasmodium berghei [8] = assay: Antimalarial activity against Plasmodium berghei NK-65 infected in ICR mouse assessed as inhibition of parasitemia at 100 mg/kg, po administered as single dose on day 1 measured on day 4; assay type: functional
In short: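 Compound was formulated at 100 mg/kg in 5% glucose/10% ethanol or in 7% Tween 80/3% ethanol. The suspension was given as a single oral dose on day 1 to female ICR mice infected with P. berghei NK-65. Parasitemia was determined on day 4 after infection. Treated-group mean is expressed as percent difference from the control-group mean.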

Plasmodium berghei [9] = assay: Antimalarial activity against Plasmodium berghei NK-65 infected in ICR mouse assessed as survival days at 100 mg/kg, po administered as single dose (reference value: 6 days); assay type: functional
In short: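 Female ICR mice infected with P. berghei NK-65 received a single oral dose of 100 mg/kg on day 1. The compound was given as a suspension in 5% glucose/10% ethanol or in 7% Tween 80/3% ethanol. Parasitemia was read on day 4 as percent reduction relative to untreated controls, and mean survival days were recorded.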

Plasmodium berghei [10] = assay: Antimalarial activity against Plasmodium berghei ANKA infected in NMRI mouse assessed as survival days at 100 mg/kg, po administered as single dose; assay type: functional
In short: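 Female NMRI mice infected with P. berghei ANKA received a single oral dose of 100 mg/kg. Three independent experiments were run with 3 mice each. Mean survival days were averaged across the experiments.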

Plasmodium berghei [11] = assay: Antimalarial activity against Plasmodium berghei ANKA infected in NMRI mouse at 100 mg/kg, po administered as single dose; assay type: functional
In short: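 Female NMRI mice infected with P. berghei ANKA strain were given a single oral dose of 100 mg/kg. Three independent experiments were run with n = 3 mice per experiment. Inhibition of parasitemia and mean survival days are averaged across the experiments.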

Plasmodium berghei [12] = assay: Antimalarial activity against Plasmodium berghei ANKA expressing green fluorescent protein infected in NMRI mouse assessed as growth inhibition at 100 mg/kg, po qd administered for 3 consecutive days measured on day 4 post parasitic infection; assay type: functional; conditions: 96 h, read-out: GI
In short: (§3)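 Oral dosing once a day for three consecutive days to female NMRI mice infected with P. berghei GFP ANKA strain. n = 3 mice per dose, data from 2–3 independent experiments. Parasitemia inhibition read on day 4 postinfection. Mean survival days and the percentage of cured animals were recorded.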

Plasmodium berghei [13] = assay: Antimalarial activity against Plasmodium berghei ANKA expressing green fluorescent protein infected in NMRI mouse assessed as growth inhibition at 30 mg/kg, po qd administered for 3 consecutive days measured on day 4 post parasitic infection; assay type: functional; conditions: 96 h, read-out: GI; in short: as §3
Plasmodium berghei [14] = assay: Antimalarial activity against Plasmodium berghei ANKA expressing green fluorescent protein infected in NMRI mouse assessed as growth inhibition at 10 mg/kg, po qd administered for 3 consecutive days measured on day 4 post parasitic infection; assay type: functional; conditions: 96 h, read-out: GI; in short: as §3
Plasmodium berghei [15] = assay: Antimalarial activity against Plasmodium berghei ANKA expressing green fluorescent protein infected in NMRI mouse assessed as survival days at 100 mg/kg, po qd administered for 3 consecutive days; assay type: functional
In short: (§4)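 Female NMRI mice infected with GFP-expressing P. berghei ANKA were dosed orally once daily for three consecutive days, 3 mice per dose level, in 2 to 3 independent experiments. Parasitemia was read on day 4 post-infection, and mean survival days were recorded along with the percentage of cured animals.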

Plasmodium berghei [16] = assay: Antimalarial activity against Plasmodium berghei ANKA expressing green fluorescent protein infected in NMRI mouse assessed as survival days at 30 mg/kg, po qd administered for 3 consecutive days; assay type: functional; in short: as §4
Plasmodium berghei [17] = assay: Antimalarial activity against Plasmodium berghei ANKA expressing green fluorescent protein infected in NMRI mouse assessed as survival days at 10 mg/kg, po qd administered for 3 consecutive days; assay type: functional; in short: as §4
Plasmodium berghei [18] = assay: Antimalarial activity against Plasmodium berghei ANKA expressing green fluorescent protein infected in NMRI mouse assessed as cure rate at 100 mg/kg, po qd administered for 3 consecutive days; assay type: functional; in short: as §3
Plasmodium berghei [19] = assay: Antimalarial activity against Plasmodium berghei ANKA expressing green fluorescent protein infected in NMRI mouse assessed as cure rate at 30 mg/kg, po qd administered for 3 consecutive days; assay type: functional; in short: as §3
Mus musculus [20] = assay: Toxicity in NMRI mouse infected with Plasmodium berghei ANKA expressing green fluorescent protein assessed as lethality at 2000 mg/kg, po qd administered for 3 consecutive days; assay type: organism-based; design: dose 2000 mg/kg, route oral; conditions: in vivo
[21] = Toxicity in S9 fraction at 1000 uM by chromosomal aberration test; assay type: subcellular; conditions: s9, 1000 µM
In short: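 Chromosome aberration test at 1000 μM, run both without and with S9 metabolic activation.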

[22] = Selectivity ratio of IC50 for Plasmodium falciparum K1 to IC50 for Trypanosoma brucei rhodesiense; assay type: functional
Trypanosoma cruzi [23] = assay: Selectivity ratio of IC50 for Plasmodium falciparum K1 to IC50 for Trypanosoma cruzi; assay type: functional
Leishmania donovani [24] = assay: Selectivity ratio of IC50 for Plasmodium falciparum K1 to IC50 for Leishmania donovani; assay type: functional
[25] = tested on: Trypanosoma brucei rhodesiense; assay: Antiparasitic activity against Trypanosoma brucei rhodesiense; assay type: functional, organism-based
Trypanosoma cruzi [26] = assay: Antiparasitic activity against Trypanosoma cruzi; assay type: functional, organism-based
Leishmania donovani [27] = assay: Antiparasitic activity against Leishmania donovani; assay type: functional, organism-based
Mus musculus [28] = assay: Biodistribution in mouse eyes at 100 mg/kg, po administered as single dose; assay type: ADME, organism-based, Eye; design: dose 100 mg/kg, route oral; conditions: in vivo; in short: as §2
[29] = Terminal-half life in iv dosed Sprague-Dawley rat; assay type: ADME, organism-based; conditions: in vivo, read-out: beta t1/2 (converted)
In short: (§5)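 Male Sprague–Dawley rats received 2.8 mg/kg intravenously or 21.5 mg/kg orally, and the plasma concentration–time profile was followed. Oral bioavailability and terminal half-life after iv dosing were derived.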

[30] = Oral bioavailability in Sprague-Dawley rat; assay type: ADME, organism-based; conditions: in vivo; in short: as §5
Plasmodium berghei [31] = assay: Antimalarial activity against Plasmodium berghei str. ANKA infected in mouse assessed as cure rate at 100 mg/kg, po administered as three daily dose; assay type: functional, organism-based; design: dose 100 mg/kg; in short: as §3

Chain of D(3) dopamine receptor (Homo sapiens) (P35462 whole entry): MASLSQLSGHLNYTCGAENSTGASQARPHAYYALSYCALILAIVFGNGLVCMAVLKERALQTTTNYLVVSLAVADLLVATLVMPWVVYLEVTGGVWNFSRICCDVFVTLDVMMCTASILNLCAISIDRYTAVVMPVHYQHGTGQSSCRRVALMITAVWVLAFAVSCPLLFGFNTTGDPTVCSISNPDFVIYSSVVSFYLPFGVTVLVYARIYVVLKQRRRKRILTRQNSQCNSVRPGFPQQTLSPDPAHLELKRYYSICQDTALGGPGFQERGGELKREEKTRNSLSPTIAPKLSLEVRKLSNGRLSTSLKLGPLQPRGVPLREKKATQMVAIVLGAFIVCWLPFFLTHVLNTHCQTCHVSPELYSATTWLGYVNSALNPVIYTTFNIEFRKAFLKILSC

SMILES: CCN(CC)c1ccc2nc3c4ccccc4/c(=N\c4ccncc4)cc-3oc2c1
- Activity (Mus musculus [1]): Non-toxic
- inhibition [2]: 80%
- Drug uptake [3]: Not Active
- Activity [4]: Non-toxic
- Activity [5]: Non-toxic
- inhibition [6]: 80%
- Activity (Blood): Non-toxic
- IC50 (Plasmodium falciparum): 0.0076 µM
- IC50 (L6): 55.7 µM
- selectivity ratio [7]: 7330
- inhibition in vivo at 100 mg/kg (Plasmodium berghei [8]): > 99.9%
- MSD (Plasmodium berghei [9]): 14.6 days
- MSD (Plasmodium berghei [10]): 16 days
- inhibition in vivo at 100 mg/kg (Plasmodium berghei [11]): 99%
- inhibition in vivo at 100 mg/kg (Plasmodium berghei [12]): > 99.9%
- inhibition in vivo at 30 mg/kg (Plasmodium berghei [13]): 99%
- inhibition in vivo at 10 mg/kg (Plasmodium berghei [14]): 26%
- MSD (Plasmodium berghei [15]): >30 days
- MSD (Plasmodium berghei [16]): 27.2 days
- MSD (Plasmodium berghei [17]): 4 days
- Activity (Plasmodium berghei [18]): 100%
- Activity (Plasmodium berghei [19]): 78%
- Activity (Mus musculus [20]): Non-toxic
- Activity [21]: Non-toxic
- Ratio IC50 [22]: > 1000
- Ratio IC50 (Trypanosoma cruzi [23]): > 1000
- Ratio IC50 (Leishmania donovani [24]): > 1000
- IC50 [25]: 36 µM
- IC50 (Trypanosoma cruzi [26]): 11.3 µM
- IC50 (Leishmania donovani [27]): 6.5 µM
- Drug uptake (Mus musculus [28]): Not Active
- half-life [29]: 5.5 h
- bioavailability [30]: 30%
- Activity (Plasmodium berghei [31]): Active
